Experimental data taken from ChEMBL document CHEMBL3758165, “In vitro interactions between anidulafungin and nonsteroidal anti-inflammatory drugs on biofilms of Candida spp” (2016).

Experiments:
Type in all cases: functional
[1] = system: Candida albicans; test: Antibiofilm activity against Candida albicans ATCC 90028 after 48 hrs by XTT reduction assay relative to control; parameters: scale not given: the % may be the effect or the level left
Procedure, shortened: (§1)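 Biofilms grown on autoclaved PVC disks: 1·10^6 cfu ml-1 cells, adhesion 1.5 h at 37 °C shaking 100 rpm, PBS wash, then 48 h at 37 °C in RPMI 1640 (MOPS, pH 7). Metabolic activity read by XTT–menadione reduction, 2 h at 37 °C, supernatant formazan at 490 nm, relative to drug-free control; triplicate on different days.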

[2] = system: Candida albicans; test: Antibiofilm activity against Candida albicans ATCC 24433 after 48 hrs by XTT reduction assay relative to control; parameters: scale not given: the % may be the effect or the level left; procedure, shortened: as §1
[3] = system: Nakaseomyces glabratus; test: Antibiofilm activity against Candida glabrata ATCC 15126 after 48 hrs by XTT reduction assay relative to control; parameters: scale not given: the % may be the effect or the level left; procedure, shortened: as §1
[4] = system: Nakaseomyces glabratus; test: Antibiofilm activity against Candida glabrata 18a10 after 48 hrs by XTT reduction assay relative to control; parameters: scale not given: the % may be the effect or the level left; procedure, shortened: as §1
[5] = system: Meyerozyma guilliermondii; test: Antibiofilm activity against Candida guilliermondii ATCC 6260 after 48 hrs by XTT reduction assay relative to control; parameters: scale not given: the % may be the effect or the level left; procedure, shortened: as §1
[6] = system: Meyerozyma guilliermondii; test: Antibiofilm activity against Candida guilliermondii a83 after 48 hrs by XTT reduction assay relative to control; parameters: scale not given: the % may be the effect or the level left
[7] = system: Candida albicans; test: Antibiofilm activity against Candida albicans ATCC 10231 by two dimensional checkerboard dilution method in presence of aspirin
Procedure, shortened: (§2)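 Preformed 48 h disk biofilms (RPMI 1640, MOPS pH 7, 37 °C), PBS-washed, exposed 24 h at 37 °C on rocker to two-dimensional checkerboard of anidulafungin plus NSAID in RPMI; NSAID final 0.1 µM to 100 mM. XTT reduction at 490 nm; SMIC = combination giving 50% metabolic reduction versus drug-free control; FIC index calculated; triplicate on different days.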

[8] = system: Nakaseomyces glabratus; test: Antibiofilm activity against Candida glabrata ATCC 15126 by two dimensional checkerboard dilution method in presence of aspirin; procedure, shortened: as §2
[9] = system: Candida albicans; test: Antibiofilm activity against Candida albicans ATCC 10231 assessed as fractional inhibitory concentration by two dimensional checkerboard dilution method in presence of aspirin; procedure, shortened: as §2
[10] = system: Candida albicans; test: Antibiofilm activity against Candida albicans ATCC 90028 assessed as fractional inhibitory concentration by two dimensional checkerboard dilution method in presence of aspirin; procedure, shortened: as §2
[11] = system: Meyerozyma guilliermondii; test: Antibiofilm activity against Candida guilliermondii ATCC 6260 assessed as fractional inhibitory concentration by two dimensional checkerboard dilution method in presence of aspirin; procedure, shortened: as §2
[12] = system: Meyerozyma guilliermondii; test: Antibiofilm activity against Candida guilliermondii a83 assessed as fractional inhibitory concentration by two dimensional checkerboard dilution method in presence of aspirin
Procedure, shortened: (§3)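 Biofilms were grown on PVC disks from 2 ml of a 1·10^6 cfu/ml cell suspension. Adhesion ran 1.5 h at 37 °C with shaking at 100 rpm. Disks were PBS-washed, then matured 48 h at 37 °C in RPMI 1640 (MOPS, pH 7). Biofilms were washed again and given 24 h at 37 °C of anidulafungin/NSAID checkerboard combinations (NSAID final 0.1 µM–100 mM). Read-out was XTT-menadione (2 h, 37 °C, 490 nm). SMIC was defined as 50% reduction versus drug-free control, from which FICI was calculated. Triplicates were run on different days.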

[13] = system: Meyerozyma guilliermondii; test: Antibiofilm activity against Candida guilliermondii a410 assessed as fractional inhibitory concentration by two dimensional checkerboard dilution method in presence of aspirin; procedure, shortened: as §3
[14] = system: Candida albicans; test: Antibiofilm activity against Candida albicans ATCC 10231 by two dimensional checkerboard dilution method in presence of diclofenac; procedure, shortened: as §2
[15] = system: Candida albicans; test: Antibiofilm activity against Candida albicans ATCC 90028 by two dimensional checkerboard dilution method in presence of diclofenac; procedure, shortened: as §2
[16] = system: Candida albicans; test: Antibiofilm activity against Candida albicans 17a18 by two dimensional checkerboard dilution method in presence of diclofenac; procedure, shortened: as §2
[17] = system: Nakaseomyces glabratus; test: Antibiofilm activity against Candida glabrata ATCC 15126 by two dimensional checkerboard dilution method in presence of diclofenac; procedure, shortened: as §2
[18] = system: Nakaseomyces glabratus; test: Antibiofilm activity against Candida glabrata ATCC 15126 assessed as fractional inhibitory concentration by two dimensional checkerboard dilution method in presence of diclofenac; procedure, shortened: as §2
[19] = system: Nakaseomyces glabratus; test: Antibiofilm activity against Candida glabrata 18a10 by two dimensional checkerboard dilution method in presence of diclofenac; procedure, shortened: as §2
[20] = system: Meyerozyma guilliermondii; test: Antibiofilm activity against Candida guilliermondii ATCC 6260 by two dimensional checkerboard dilution method in presence of diclofenac; procedure, shortened: as §2
[21] = system: Meyerozyma guilliermondii; test: Antibiofilm activity against Candida guilliermondii ATCC 6260 assessed as fractional inhibitory concentration by two dimensional checkerboard dilution method in presence of diclofenac; procedure, shortened: as §2
[22] = system: Meyerozyma guilliermondii; test: Antibiofilm activity against Candida guilliermondii a83 by two dimensional checkerboard dilution method in presence of diclofenac; procedure, shortened: as §3
[23] = system: Meyerozyma guilliermondii; test: Antibiofilm activity against Candida guilliermondii a83 assessed as fractional inhibitory concentration by two dimensional checkerboard dilution method in presence of diclofenac; procedure, shortened: as §3
[24] = system: Meyerozyma guilliermondii; test: Antibiofilm activity against Candida guilliermondii a410 assessed as fractional inhibitory concentration by two dimensional checkerboard dilution method in presence of diclofenac; procedure, shortened: as §3
[25] = system: Candida albicans; test: Antibiofilm activity against Candida albicans ATCC 10231 assessed as fractional inhibitory concentration by two dimensional checkerboard dilution method in presence of ibuprofen; procedure, shortened: as §2
[26] = system: Candida albicans; test: Antibiofilm activity against Candida albicans ATCC 24433 by two dimensional checkerboard dilution method in presence of ibuprofen; procedure, shortened: as §2
[27] = system: Candida albicans; test: Antibiofilm activity against Candida albicans 17a18 by two dimensional checkerboard dilution method in presence of ibuprofen; procedure, shortened: as §2
[28] = system: Nakaseomyces glabratus; test: Antibiofilm activity against Candida glabrata 18a10 by two dimensional checkerboard dilution method in presence of ibuprofen; procedure, shortened: as §2
[29] = system: Nakaseomyces glabratus; test: Antibiofilm activity against Candida glabrata 18a10 assessed as fractional inhibitory concentration by two dimensional checkerboard dilution method in presence of ibuprofen; procedure, shortened: as §2
[30] = system: Meyerozyma guilliermondii; test: Antibiofilm activity against Candida guilliermondii ATCC 6260 by two dimensional checkerboard dilution method in presence of ibuprofen; procedure, shortened: as §2
[31] = system: Meyerozyma guilliermondii; test: Antibiofilm activity against Candida guilliermondii ATCC 6260 assessed as fractional inhibitory concentration by two dimensional checkerboard dilution method in presence of ibuprofen; procedure, shortened: as §2
[32] = system: Meyerozyma guilliermondii; test: Antibiofilm activity against Candida guilliermondii a83 by two dimensional checkerboard dilution method in presence of ibuprofen; procedure, shortened: as §3
[33] = system: Meyerozyma guilliermondii; test: Antibiofilm activity against Candida guilliermondii a83 assessed as fractional inhibitory concentration by two dimensional checkerboard dilution method in presence of ibuprofen; procedure, shortened: as §3
[34] = system: Meyerozyma guilliermondii; test: Antibiofilm activity against Candida guilliermondii ATCC 6260 at 1 mM after 24 hrs by XTT reduction assay relative to control; parameters: scale not given: the % may be the effect or the level left
Procedure, shortened: (§4)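 Biofilms grown on sterilized PVC disks: 1·10^6 cfu/ml Candida cells adhered for 1.5 h at 37 °C with shaking, washed with PBS, then matured 48 h at 37 °C in RPMI 1640 (MOPS, pH 7). Preformed biofilms were washed and exposed to drug, alone or in two-dimensional checkerboard combination, in RPMI 1640 for 24 h at 37 °C on a rocker.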

[35] = system: Meyerozyma guilliermondii; test: Antibiofilm activity against Candida guilliermondii a410 at 0.1 uM to 100 mM after 48 hrs by XTT reduction assay relative to control; parameters: scale not given: the % may be the effect or the level left; procedure, shortened: as §4
[36] = system: Meyerozyma guilliermondii; test: Antibiofilm activity against Candida guilliermondii ATCC 6260 at 0.1 uM to 100 mM after 48 hrs by XTT reduction assay relative to control; parameters: scale not given: the % may be the effect or the level left; procedure, shortened: as §4

**Q.** How did the Activity [1] turn out when `CCCCCOc1ccc(-c2ccc(-c3ccc(C(=O)N[C@@H]4C[C@@H](O)[C@@H](O)NC(=O)[C@@H]5[C@@H](O)[C@@H](C)CN5C(=O)[C@H]([C@@H](C)O)NC(=O)[C@H]([C@H](O)[C@@H](O)c5ccc(O)cc5)NC(=O)[C@@H]5C[C@@H](O)CN5C(=O)[C@H]([C@H](C)O)NC4=O)cc3)cc2)cc1` was run?
**A.** 16.09%

**Q.** What about the Activity [2] of the same molecule?
**A.** 25.06%

**Q.** What about the Activity [3] of the same molecule?
**A.** 27.41%

**Q.** What about the Activity [4] of the same molecule?
**A.** 37.42%

**Q.** What about the Activity [5] of the same molecule?
**A.** 51.21%

**Q.** What about the Activity [6] of the same molecule?
**A.** 47.83%

**Q.** What about the MIC [7] of the same molecule?
**A.** 0.1 µg/mL

**Q.** And the MIC [8]?
**A.** 0.1 µg/mL

**Q.** And the Ratio [9]?
**A.** 0.05

**Q.** What about the Ratio [10] of the same molecule?
**A.** 0.05

**Q.** What about the Ratio [11] of the same molecule?
**A.** 0.05

**Q.** What about the Ratio [12] of the same molecule?
**A.** 0.05

**Q.** And the Ratio [13]?
**A.** 0.05

**Q.** And the MIC [14]?
**A.** 0.1 µg/mL

**Q.** And the MIC [15]?
**A.** 0.1 µg/mL

**Q.** And the MIC [16]?
**A.** 0.1 µg/mL

**Q.** What about the MIC [17] of the same molecule?
**A.** 0.2 µg/mL

**Q.** What about the Ratio [18] of the same molecule?
**A.** 0.1

**Q.** What about the MIC [19] of the same molecule?
**A.** 0.2 µg/mL

**Q.** And the MIC [20]?
**A.** 0.1 µg/mL

**Q.** And the Ratio [21]?
**A.** 0.05

**Q.** What about the MIC [22] of the same molecule?
**A.** 0.2 µg/mL

**Q.** And the Ratio [23]?
**A.** 0.1

**Q.** What about the Ratio [24] of the same molecule?
**A.** 0.05

**Q.** What about the Ratio [25] of the same molecule?
**A.** 0.2

**Q.** And the MIC [26]?
**A.** 0.4 µg/mL

**Q.** And the MIC [27]?
**A.** 0.4 µg/mL

**Q.** And the MIC [28]?
**A.** 0.1 µg/mL

**Q.** And the Ratio [29]?
**A.** 0.05

**Q.** And the MIC [30]?
**A.** 0.4 µg/mL

**Q.** And the Ratio [31]?
**A.** 0.2

**Q.** And the MIC [32]?
**A.** 0.1 µg/mL

**Q.** And the Ratio [33]?
**A.** 0.05

**Q.** Which Activity [34] does the source give for `CC(=O)Oc1ccccc1C(=O)O` [ASPIRIN] here?
**A.** 54.12%

**Q.** For `O=C([O-])Cc1ccccc1Nc1c(Cl)cccc1Cl.[Na+]` [DICLOFENAC SODIUM], which Activity [35] is on record?
**A.** 58.69%

**Q.** What about the Activity [36] of the same molecule?
**A.** 60.98%
